Consider three molecules from ChEMBL document CHEMBL1136201, “Synthesis and binding selectivity of 7- and 15-decylbenzolactone-V8 for the C1 domains of protein kinase C isozymes” (Bioorg Med Chem Lett, 2003).

The target in experiment [1] is T1, Protein kinase C alpha type (Homo sapiens, UniProt P17252). Description: Displacement of [3H]PDBu from protein kinase C Alpha-C1A domain. In a few lines: (§1)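 Synthetic C1 peptides of about 50 amino acids, used as surrogates for the PKC C1 domains, were incubated with [3H]phorbol 12,13-dibutyrate (PDBu). Competitor was assessed by inhibition of specific [3H]PDBu binding. […] Values are given with standard deviation from at least two separate experiments.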

The target in experiment [2] is T1, Protein kinase C alpha type. Put plainly: Displacement of [3H]PDBu from protein kinase C Alpha-C1B domain. In a few lines: as §1
Background: Loss of bound radioactivity is the signal in a displacement assay; it reports binding, not function.

For experiment [3], the target named is T2, Protein kinase C beta type (Homo sapiens, UniProt P05771). Description: Displacement of [3H]PDBu from protein kinase C Beta-C1A domain. The procedure, abridged:
as §1

The target in experiment [4] is T2, Protein kinase C beta type. Put plainly: Displacement of [3H]PDBu from protein kinase C Beta-C1B domain. The procedure, abridged:
as §1

Experiment [5] concerns the target T3, Protein kinase C delta type (Homo sapiens, UniProt Q05655). Put plainly: Displacement of [3H]PDBu from protein kinase C Delta-C1B domain. In a few lines: as §1
In experiment [6] the target is Protein kinase C theta type (Homo sapiens, UniProt Q04759). Description: Displacement of [3H]PDBu from protein kinase C Theta-C1B domain. The procedure, abridged:
as §1

Experiment [7] deals with T4, Protein kinase C gamma type (Homo sapiens, UniProt P05129). Put plainly: Displacement of [3H]PDBu from protein kinase C gamma-C1A domain. The procedure, abridged:
as §1

Experiment [8] addresses T4, Protein kinase C gamma type. Description: Displacement of [3H]-PDBu from protein kinase C gamma-C1B domain. In a few lines: as §1
Experiment [9] addresses T5, Protein kinase C eta type (Homo sapiens, UniProt P24723). Description: Displacement of [3H]PDBu from protein kinase C eta-C1A domain. In a few lines: as §1
The target of experiment [10] is T5, Protein kinase C eta type. Description: Displacement of [3H]PDBu from protein kinase C eta-C1B domain. The procedure, abridged: as §1
Experiment [11] has as its target T6, Protein kinase C epsilon type (Homo sapiens, UniProt Q02156).
T6 sequence (Q02156 whole entry): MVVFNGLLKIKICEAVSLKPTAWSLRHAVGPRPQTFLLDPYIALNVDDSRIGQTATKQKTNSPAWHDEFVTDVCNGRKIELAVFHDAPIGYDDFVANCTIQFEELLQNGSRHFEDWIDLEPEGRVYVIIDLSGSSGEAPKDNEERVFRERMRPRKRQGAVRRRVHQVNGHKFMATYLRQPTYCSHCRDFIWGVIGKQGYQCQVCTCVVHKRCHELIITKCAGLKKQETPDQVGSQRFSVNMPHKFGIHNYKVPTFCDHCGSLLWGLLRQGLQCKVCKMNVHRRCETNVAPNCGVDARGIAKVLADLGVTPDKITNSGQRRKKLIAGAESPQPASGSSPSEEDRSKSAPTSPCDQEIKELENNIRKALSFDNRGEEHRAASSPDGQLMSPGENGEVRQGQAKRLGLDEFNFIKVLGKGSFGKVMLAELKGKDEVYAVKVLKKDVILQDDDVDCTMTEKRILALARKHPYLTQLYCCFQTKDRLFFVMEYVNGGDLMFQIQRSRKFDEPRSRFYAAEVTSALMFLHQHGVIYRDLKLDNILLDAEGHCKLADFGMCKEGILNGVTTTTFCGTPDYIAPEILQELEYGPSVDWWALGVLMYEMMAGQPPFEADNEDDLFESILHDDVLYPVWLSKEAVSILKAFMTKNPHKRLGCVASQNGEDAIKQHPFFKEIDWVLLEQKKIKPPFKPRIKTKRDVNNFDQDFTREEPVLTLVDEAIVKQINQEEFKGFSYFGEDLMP
Put plainly: Displacement of [3H]-PDBu from protein kinase C epsilon-C1A domain. In a few lines:
as §1

The target of experiment [12] is T6, Protein kinase C epsilon type. Description: Displacement of [3H]-PDBu from protein kinase C epsilon-C1B domain. The procedure, abridged:
as §1

The target of experiment [13] is T3, Protein kinase C delta type. Description: Displacement of [3H]PDBu from protein kinase C Delta-C1A domain. The procedure, abridged:
as §1

Molecules are shown by their SMILES. Some results are limits rather than exact numbers.

T2 sequence (P05771 whole entry, the tested form may be a part): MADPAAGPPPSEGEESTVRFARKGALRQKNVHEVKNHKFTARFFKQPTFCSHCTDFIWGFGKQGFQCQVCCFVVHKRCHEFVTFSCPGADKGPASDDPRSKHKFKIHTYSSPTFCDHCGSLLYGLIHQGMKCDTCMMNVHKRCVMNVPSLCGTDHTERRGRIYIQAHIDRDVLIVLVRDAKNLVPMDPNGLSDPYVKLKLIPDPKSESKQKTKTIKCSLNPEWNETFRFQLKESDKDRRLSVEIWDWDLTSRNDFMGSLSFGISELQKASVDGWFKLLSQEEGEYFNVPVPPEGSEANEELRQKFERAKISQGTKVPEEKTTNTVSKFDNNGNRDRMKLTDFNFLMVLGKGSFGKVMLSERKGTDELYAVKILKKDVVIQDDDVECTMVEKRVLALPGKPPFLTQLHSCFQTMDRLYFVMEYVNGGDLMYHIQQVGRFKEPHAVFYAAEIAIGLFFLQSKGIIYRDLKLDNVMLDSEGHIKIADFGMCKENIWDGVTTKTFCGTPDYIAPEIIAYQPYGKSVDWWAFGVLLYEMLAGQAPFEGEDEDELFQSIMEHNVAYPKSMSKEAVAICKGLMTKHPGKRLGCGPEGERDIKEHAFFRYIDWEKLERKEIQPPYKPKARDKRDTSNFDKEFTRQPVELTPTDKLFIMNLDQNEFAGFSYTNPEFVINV
T3 sequence (Q05655 whole entry, the tested form may be a part): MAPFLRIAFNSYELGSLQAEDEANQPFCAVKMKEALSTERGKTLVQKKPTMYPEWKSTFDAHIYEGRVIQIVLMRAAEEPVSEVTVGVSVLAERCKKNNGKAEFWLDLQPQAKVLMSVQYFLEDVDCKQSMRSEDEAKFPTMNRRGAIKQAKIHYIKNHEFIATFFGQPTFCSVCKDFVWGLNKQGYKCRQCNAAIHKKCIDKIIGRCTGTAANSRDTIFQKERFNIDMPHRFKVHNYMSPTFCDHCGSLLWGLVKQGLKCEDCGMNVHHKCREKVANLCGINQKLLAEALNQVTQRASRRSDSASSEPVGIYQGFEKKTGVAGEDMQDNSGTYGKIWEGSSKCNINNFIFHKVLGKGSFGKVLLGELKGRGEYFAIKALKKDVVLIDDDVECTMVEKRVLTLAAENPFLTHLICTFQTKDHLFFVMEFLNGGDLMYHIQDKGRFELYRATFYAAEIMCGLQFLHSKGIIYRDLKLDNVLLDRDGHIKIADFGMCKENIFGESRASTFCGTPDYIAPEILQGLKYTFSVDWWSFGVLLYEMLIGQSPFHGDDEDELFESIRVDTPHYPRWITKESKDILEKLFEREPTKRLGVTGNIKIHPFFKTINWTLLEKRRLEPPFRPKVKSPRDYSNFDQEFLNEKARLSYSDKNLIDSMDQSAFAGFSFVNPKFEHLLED
Protein kinase C theta type, sequence (Q04759 whole entry, the tested form may be a part): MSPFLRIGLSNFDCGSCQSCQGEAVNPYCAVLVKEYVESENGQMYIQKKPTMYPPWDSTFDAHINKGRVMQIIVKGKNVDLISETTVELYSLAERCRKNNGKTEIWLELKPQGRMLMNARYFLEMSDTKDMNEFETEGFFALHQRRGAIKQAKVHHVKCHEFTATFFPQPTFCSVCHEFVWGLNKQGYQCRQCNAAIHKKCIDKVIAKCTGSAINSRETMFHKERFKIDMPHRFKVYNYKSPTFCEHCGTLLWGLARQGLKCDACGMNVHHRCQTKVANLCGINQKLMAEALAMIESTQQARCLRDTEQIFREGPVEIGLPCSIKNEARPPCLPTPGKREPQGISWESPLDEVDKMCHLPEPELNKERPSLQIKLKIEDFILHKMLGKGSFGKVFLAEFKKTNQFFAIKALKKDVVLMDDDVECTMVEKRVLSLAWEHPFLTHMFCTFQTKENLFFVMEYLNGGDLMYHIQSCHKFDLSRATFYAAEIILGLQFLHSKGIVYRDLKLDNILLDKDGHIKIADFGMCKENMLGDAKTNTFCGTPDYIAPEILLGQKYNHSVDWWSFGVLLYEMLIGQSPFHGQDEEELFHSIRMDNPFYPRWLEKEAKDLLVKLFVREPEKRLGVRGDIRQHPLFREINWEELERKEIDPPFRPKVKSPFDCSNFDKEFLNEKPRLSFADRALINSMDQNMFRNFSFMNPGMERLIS
T5 sequence (P24723 whole entry, the tested form may be a part): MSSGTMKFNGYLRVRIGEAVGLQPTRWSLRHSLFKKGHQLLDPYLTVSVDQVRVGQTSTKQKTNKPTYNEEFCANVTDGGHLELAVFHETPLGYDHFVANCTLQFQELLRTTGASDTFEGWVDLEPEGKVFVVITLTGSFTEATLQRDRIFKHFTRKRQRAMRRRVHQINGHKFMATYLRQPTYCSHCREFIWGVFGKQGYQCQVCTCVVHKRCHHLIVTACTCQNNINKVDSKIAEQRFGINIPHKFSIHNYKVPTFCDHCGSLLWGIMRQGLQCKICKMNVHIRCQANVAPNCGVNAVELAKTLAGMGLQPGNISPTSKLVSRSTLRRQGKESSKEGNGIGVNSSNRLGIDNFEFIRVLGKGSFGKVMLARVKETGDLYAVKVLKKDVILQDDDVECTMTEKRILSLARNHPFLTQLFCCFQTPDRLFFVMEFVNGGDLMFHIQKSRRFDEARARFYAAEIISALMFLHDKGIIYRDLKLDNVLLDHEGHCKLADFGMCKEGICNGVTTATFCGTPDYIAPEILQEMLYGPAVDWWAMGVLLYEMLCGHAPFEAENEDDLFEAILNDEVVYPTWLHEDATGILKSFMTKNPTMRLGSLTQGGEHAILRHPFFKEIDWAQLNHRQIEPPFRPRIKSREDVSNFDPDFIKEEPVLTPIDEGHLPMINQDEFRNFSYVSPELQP

A word on the Ki: it is the equilibrium dissociation constant of an inhibitor or competing ligand from its target. A higher Ki goes with a looser hold on the target. For the molecule `CCCCCCCCCCc1ccc2c(c1)N(C)[C@@H](C(C)C)C(=O)O[C@H](CO)C2`, the inhibitory constant (Ki) in experiment [1] was 412 nM; in experiment [2] it was 4050 nM; in experiment [3], 1140 nM; in [4] it was 610 nM; in [5] it was 149 nM; in [6] it was 62 nM. For the same molecule, the Ki was determined as 2360 nM in experiment [7]; 675 nM in [8]; 1590 nM in experiment [9]; 37 nM in [10]; 4830 nM in experiment [11]; 83 nM in experiment [12]. The molecule further displayed a Ki in experiment [13] of 6150 nM.

On to `CCCCCCCCCCCN1c2ccccc2C[C@@H](CO)OC(=O)[C@@H]1C(C)C`, for which the inhibitory constant (Ki) in [1] was 4580 nM; in experiment [2] it was over 10000 nM; in experiment [3] it was 4690 nM; in experiment [4] it was 2070 nM; in experiment [5], 415 nM; in experiment [6], 358 nM. The Ki in experiment [7] came out at 5750 nM; in [8], 2820 nM; in experiment [9] it was 6330 nM; in [10] it was 189 nM; in experiment [11], 5360 nM; in [12], 411 nM. Besides, the inhibition constant (Ki) in experiment [13] came to 30300 nM.

Regarding `CCCCCCCCCCc1cccc2c1C[C@@H](CO)OC(=O)[C@H](C(C)C)N2C`, the inhibitory constant (Ki) in experiment [1] is 870 nM; in [2], over 10000 nM; in experiment [3] it was 539 nM; in experiment [4], 2690 nM; in experiment [5], 92 nM; in [6], 167 nM. In addition, the Ki in experiment [7] amounted to 970 nM; in [8] it was 1720 nM; in experiment [9] it was 4250 nM; in [10] it was 111 nM; in [11] it was 7880 nM; in experiment [12] it was 540 nM. The same molecule came in with an inhibition constant (Ki) in experiment [13] of over 10000 nM.
